According to ChEMBL document CHEMBL5252514, “Conopeptide-Derived κ-Opioid Agonists (Conorphins): Potent, Selective, and Metabolic Stable Dynorphin A Mimetics with Antinociceptive Properties” (J Med Chem, 2016):
Activity calls are given as the source filed them. The rule behind the calls is not given here. Where a SMILES comes first, the peptide text is derived from it.

Key:
[1] = Metabolic stability in Wistar rat plasma assessed as compound remaining measured after 24 hrs by HPLC analysis; format: ADME, cell-free; details: read-out: Stability
How it was run: (§1)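 Peptide at 1 mg/mL in sterile PBS pH 7.4 was mixed 1:1 with thawed, centrifuged Wistar rat plasma supernatant and incubated at 37°C in triplicate. Samples at 0, 1, 2, 3, 4, 6 and 24 h were quenched with acetonitrile and then 2% TFA/water, and analysed by HPLC with inline electrospray MS.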

[2] = Metabolic stability in Wistar rat plasma assessed as BzPrrQ[CHA][PEN]C formation by measuring relative abundance measuring after 3600 mins by HPLC analysis relative to control; format: ADME, cell-free; details: 60 h
[3] = biological target: T1, Kappa-type opioid receptor (Homo sapiens, UniProt P41145); experiment: Displacement of [3H]U69593 from human kappa opioid receptor expressed in CHO-K1 cells incubated for 1 hr by 1450 microbeta scintillation counter analysis; format: cell-based
How it was run: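 Membranes from transiently KOR-transfected CHO-K1 cells (~2 µg/well) used in SPA with 3H-U69,593 (1 nM). Competitor ranged 1 pM–10 µM in 50 mM Tris-HCl pH 7.4, 5 mM MgCl2, 0.1% BSA. Incubated 1 h at room temperature with shaking. Nonspecific binding defined with 10 µM dynorphin A. Sigmoidal dose-response fit; at least three independent experiments in triplicate.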

Homo sapiens [4] = organism: Homo sapiens; experiment: Selectivity ratio, ratio of Ki for human KOR to Ki for human DOR
[5] = biological target: T1, Kappa-type opioid receptor; experiment: Agonist activity at human kappa opioid receptor expressed in CHO-K1 cells assessed as inhibition of forskolin-stimulated cAMP production incubated for 30 mins by LANCE cAMP assay; format: cell-based
How it was run: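 Transiently KOR-transfected CHO-K1 cells taken 24 h post-transfection, 3,000 cells/well in HBSS stimulation buffer (0.1% BSA, 0.5 mM IBMX, 5 mM HEPES, pH 7.4). Forskolin (1 µM final) and ligand added, then 30 min at RT. LANCE Eu-cAMP tracer/anti-cAMP TR-FRET read after 1 h at RT. Sigmoidal dose-response fit.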

[6] = biological target: T1, Kappa-type opioid receptor; experiment: Agonist activity at human kappa opioid receptor expressed in CHO-K1 cells assessed as ERK phosphorylation incubated for 2 hrs by Alphascreen surefire method; format: cell-based
How it was run: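 CHO-K1 cells transiently transfected with KOR plasmid, harvested 24 h later, plated at 50,000 cells/well and settled 24 h, then serum-starved 12 h. Ligands in serum-free medium applied 10 min at room temperature. Lysates read by AlphaScreen SureFire phospho-ERK1/2 after 2 h at 37 °C. Curves fitted by sigmoidal dose-response.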

[7] = Metabolic stability in Wistar rat plasma assessed as half life by HPLC analysis; format: ADME, cell-free; how it was run: as §1
Mus musculus [8] = experiment: Antinociceptive activity against C57BL/6 mouse assessed as inhibition of colonic nociceptor mechanosensitivity at 1 to 1000 nM, administered topically on colon mucosal surface for 28 days; format: functional, organism-based; details: dose 1-1000 nM, time 28.0 day
How it was run: (§2)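 Ex vivo single-unit extracellular recording of splanchnic colonic afferents from healthy C57BL/6 mice or CVH mice (28 days after TNBS, inflammation resolved). Baseline mechanosensitivity was measured with a 2 g von Frey probe applied 3 s to the receptive field, repeated 3–4 times 10 s apart. KOR agonist was applied to the mucosal surface for 5 min per concentration inside a small metal ring, then mechanosensitivity was re-tested.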

Mus musculus [9] = experiment: Antinociceptive activity against C57BL/6 mouse model of TNBS induced chronic visceral hypersensitivity assessed as inhibition of colonic nociceptor mechanosensitivity at 1000 nM, administered topically on colon mucosal surface for 28 days in presence of norbinaltorphimine; format: functional, organism-based; details: time 28.0 day; how it was run: as §2
Homo sapiens [10] = organism: Homo sapiens; experiment: Selectivity ratio, ratio of Ki for human KOR to Ki for human MOR
Homo sapiens [11] = organism: Homo sapiens; experiment: Selectivity ratio, ratio of Ki for human KOR to Ki for human NOP
Mus musculus [12] = experiment: Antinociceptive activity against C57BL/6 mouse model of TNBS induced chronic visceral hypersensitivity assessed as inhibition of colonic nociceptor mechanosensitivity at 1000 nM, administered topically on colon mucosal surface for 28 days; format: functional, organism-based; details: time 28.0 day; how it was run: as §2
[13] = Metabolic stability in Wistar rat plasma assessed as BzPrrQ[CHA]CC formation by measuring relative abundance measuring after 360 mins by HPLC analysis relative to control; format: ADME, cell-free; details: 6 h; how it was run: as §1
[14] = Metabolic stability in Wistar rat plasma assessed as UrrQ[CHA][PEN]C formation by measuring relative abundance measuring after 3600 mins by HPLC analysis relative to control; format: ADME, cell-free; details: 60 h
[15] = Metabolic stability in Wistar rat plasma assessed as UrrQ[CHA] formation by measuring relative abundance measuring after 120 mins by HPLC analysis relative to control; format: ADME, cell-free; details: 2 h; how it was run: as §1
[16] = Metabolic stability in Wistar rat plasma assessed as UrrQ[CHA]CC formation by measuring relative abundance measuring after 120 mins by HPLC analysis relative to control; format: ADME, cell-free; details: 2 h; how it was run: as §1
[17] = Metabolic stability in Wistar rat plasma assessed as URR formation by measuring relative abundance measuring after 60 mins by HPLC analysis relative to control; format: ADME, cell-free; details: 1 h; how it was run: as §1
[18] = Metabolic stability in Wistar rat plasma assessed as URRQ[CHA] formation by measuring relative abundance measuring after 60 mins by HPLC analysis relative to control; format: ADME, cell-free; details: 1 h; how it was run: as §1
[19] = Metabolic stability in Wistar rat plasma assessed as Q[CHA]CC formation by measuring relative abundance measuring after 60 mins by HPLC analysis relative to control; format: ADME, cell-free; details: 1 h; how it was run: as §1

T1 sequence (P41145 whole entry): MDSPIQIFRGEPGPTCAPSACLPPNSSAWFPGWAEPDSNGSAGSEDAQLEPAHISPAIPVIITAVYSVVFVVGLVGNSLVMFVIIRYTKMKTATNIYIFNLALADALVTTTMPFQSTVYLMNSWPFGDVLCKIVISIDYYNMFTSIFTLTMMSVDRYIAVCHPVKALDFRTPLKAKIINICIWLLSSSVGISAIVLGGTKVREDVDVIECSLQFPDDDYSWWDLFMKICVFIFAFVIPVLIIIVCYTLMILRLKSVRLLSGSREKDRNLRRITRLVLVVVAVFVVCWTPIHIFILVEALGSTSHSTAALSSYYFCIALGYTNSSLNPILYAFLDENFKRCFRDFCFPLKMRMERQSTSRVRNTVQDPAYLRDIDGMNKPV

Structure (SMILES)	Ki [3]	Ratio Ki (Homo sapiens [4])	EC50 [5]	EC50 [6]	half-life [7]	Ratio Ki (Homo sapiens [10])	Ratio Ki (Homo sapiens [11])	also measured
CC1(C)SSC[C@@H](C(N)=O)NC(=O)[C@H]1NC(=O)[C@H](CC1CCCCC1)NC(=O)[C@H](CCC(N)=O)NC(=O)[C@@H](CCCNC(=N)N)NC(=O)[C@@H](CCCNC(=N)N)NC(=O)[C@@H]1CCCN1C(=O)c1ccccc1	1140 nM							remaining at 24 h [1]: 95%; Activity [2]: 1
N=C(N)NCCC[C@@H](NC(=O)[C@@H](CCCNC(=N)N)NC(=O)[C@@H]1CCCN1C(=O)c1ccccc1)C(=O)N[C@@H](CCC(N)=O)C(=O)N[C@@H](CC1CCCCC1)C(=O)N[C@H]1CSSC[C@@H](C(N)=O)NC1=O	0.25 nM	> 250000	0.41 nM	0.36 nM	240 min	> 250000	> 45000	inhibition (Mus musculus [8]): inactive; inhibition (Mus musculus [9]): inactive; inhibition (Mus musculus [12]): Dose-Dependent Effect; Activity [13]: 1
CC[C@H](C)[C@H](NC(=O)[C@H](CCC(N)=O)NC(=O)[C@H](CCCNC(=N)N)NC(=O)[C@H](CCCNC(=N)N)NC(=O)[C@@H]1CSSC[C@H](NC(=O)[C@@H]2CCC(=O)N2)C(=O)N1)C(=O)N[C@H]1CSSC[C@@H](C(N)=O)NC1=O (HELM PEPTIDE1{[Glp].C.C.R.R.Q.I.C.C.[am]}$PEPTIDE1,PEPTIDE1,2:R3-3:R3|PEPTIDE1,PEPTIDE1,8:R3-9:R3$$$V2.0)	67.5 nM	> 630	11.5 nM	5860 nM	15 min	> 630	> 630	
CC[C@H](C)[C@H](NC(=O)[C@H](CCC(N)=O)NC(=O)[C@H](CCCNC(=N)N)NC(=O)[C@H](CCCNC(=N)N)NC(=O)[C@@H]1CCC(=O)N1)C(=O)N[C@H]1CSSC[C@@H](C(N)=O)NC1=O (HELM PEPTIDE1{[Glp].R.R.Q.I.C.C.[am]}$PEPTIDE1,PEPTIDE1,6:R3-7:R3$$$V2.0)	191 nM	> 250	1.9 nM	7490 nM	180 min	> 250	> 250	
CC1(C)SSC[C@@H](C(N)=O)NC(=O)[C@H]1NC(=O)[C@H](CC1CCCCC1)NC(=O)[C@H](CCC(N)=O)NC(=O)[C@@H](CCCNC(=N)N)NC(=O)[C@@H](CCCNC(=N)N)NC(=O)[C@@H]1CCC(=O)N1	1.3 nM	> 1200	10.5 nM	450 nM		> 39000	> 25000	Activity [14]: 1; remaining at 24 h [1]: 100%
N=C(N)NCCC[C@@H](NC(=O)[C@@H]1CCC(=O)N1)C(=O)N[C@H](CCCNC(=N)N)C(=O)N[C@@H](CCC(N)=O)C(=O)N[C@@H](CC1CCCCC1)C(=O)N[C@H]1CSSC[C@@H](C(N)=O)NC1=O	3.9 nM	> 10000	12.6 nM	1100 nM	360 min	> 10000	> 10000	Activity [15]: 0.1; Activity [16]: 1
N=C(N)NCCC[C@@H](NC(=O)[C@@H](CCCNC(=N)N)NC(=O)[C@@H]1CCCN1C(=O)c1ccccc1)C(=O)N[C@@H](CCC(N)=O)C(=O)N[C@H](C(=O)N[C@H]1CSSC[C@@H](C(N)=O)NC1=O)C1CCCCC1	0.48 nM	> 125000	0.39 nM	0.62 nM	1200 min	> 125000	> 125000	
N=C(N)NCCC[C@@H](NC(=O)[C@@H]1CCC(=O)N1)C(=O)N[C@H](CCCNC(=N)N)C(=O)N[C@@H](CCC(N)=O)C(=O)N[C@@H](CC1CCCCC1)C(=O)N[C@H]1C[Se]SC[C@@H](C(N)=O)NC1=O	7.8 nM				360 min			
N=C(N)NCCC[C@H](NC(=O)[C@@H]1CCC(=O)N1)C(=O)N[C@@H](CCCNC(=N)N)C(=O)N[C@@H](CCC(N)=O)C(=O)N[C@@H](CC1CCCCC1)C(=O)N[C@H]1CSSC[C@@H](C(N)=O)NC1=O	6.7 nM	> 10000	15.2 nM	1580 nM	90 min	> 10000	> 10000	Activity [17]: 0.01; Activity [18]: 0.1; Activity [19]: 0.01
N=C(N)NCCC[C@H](NC(=O)[C@@H](CCCNC(=N)N)NC(=O)[C@@H]1CCC(=O)N1)C(=O)N[C@@H](CCC(N)=O)C(=O)N[C@@H](CC1CCCCC1)C(=O)N[C@H]1CSSC[C@@H](C(N)=O)NC1=O	13 nM				90 min			
CC[C@H](C)[C@H](NC(=O)[C@H](CCC(N)=O)NC(=O)[C@H](CCCNC(=N)N)NC(=O)[C@H](CCCNC(=N)N)NC(=O)[C@@H]1CSSC[C@H](NC(=O)[C@@H](N)CC(N)=O)C(=O)N1)C(=O)N[C@H]1CSSC[C@@H](C(N)=O)NC1=O (HELM PEPTIDE1{N.C.C.R.R.Q.I.C.C.[am]}$PEPTIDE1,PEPTIDE1,2:R3-3:R3|PEPTIDE1,PEPTIDE1,8:R3-9:R3$$$V2.0)	80 nM	> 630	9450 nM	9850 nM	15 min	> 630	> 630	
